pIC50: −log10 of the molar value.
Experiments:
Type in all cases: functional
Conditions in all cases: read-out: ID50 (the source's name)
[1] = test system: JAR; experiment: The compound along with CPG2 was tested for cytotoxicity against human JAR, choriocarcinoma cell line.
How it was run: (§1)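 JAR and LS174T cells (5×10^4 mL⁻¹, DMEM) exposed to prodrug at 0.5-800 μM, freshly made and adjusted to pH 7.4. Dosing was repeated at the same concentration three times, 24 h apart. CPG2 at 6 units mL⁻¹ final was added with each dose to generate active drug in situ. Duplicates. Viability was counted by hemocytometer 24 h after the last dose, relative to untreated controls.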

[2] = test system: LS174T; experiment: The compound was tested for cytotoxicity against human LS174T,colorectal cell line.
How it was run: (§2)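 JAR and LS174T cells (5×10^4 mL⁻¹, DMEM) exposed to compound at 0.5-800 μM, with no enzyme added. Solutions were freshly made and adjusted to pH 7.4. Dosing was repeated at the same concentration three times, 24 h apart. Duplicates. Viability was counted by hemocytometer 24 h after the last dose, relative to untreated controls.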

[3] = test system: LS174T; experiment: The compound along with CPG2 was tested for cytotoxicity against human LS174T,colorectal cell line.; how it was run: as §1
[4] = test system: JAR; experiment: The compound was tested for cytotoxicity against human JAR, choriocarcinoma cell line.; how it was run: as §2

SMILES	pIC50 [1]	pIC50 [2]	pIC50 [3]	pIC50 [4]
CS(=O)(=O)OCCN(CCOS(C)(=O)=O)c1ccc(C(=O)NC(CCC(=O)O)C(=O)O)cc1 (configuration not stated)	4.22	3.10	4.19	< 3.10
CS(=O)(=O)OCCN(CCCl)c1ccc(C(=O)NC(CCC(=O)O)C(=O)O)cc1 (configuration not stated)	5.00	3.55	5.00	3.20
O=C(O)CCC(NC(=O)c1ccc(N(CCCl)CCCl)cc1)C(=O)O (configuration not stated)	5.10	< 3.10	4.60	< 3.10
